Source: ChEMBL document CHEMBL1135814, “Aldisine alkaloids from the Philippine sponge Stylissa massa are potent inhibitors of mitogen-activated protein kinase kinase-1 (MEK-1)” (J Med Chem, 2002)

Experiments:
LoVo = test: Inhibition of human adenocarcinoma cell line LoVo proliferation; assay type: functional, cell-based
Procedure, shortened: (§1)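 Cells grown in RPMI 1640 with 10% fetal bovine serum, L-glutamine and penicillin/streptomycin. Compounds from 100% DMSO stocks were diluted in complete medium and applied at varying concentrations. Growth inhibition was read by sulforhodamine B staining, reported as IC50.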

[1] = biological target: Dual specificity mitogen-activated protein kinase kinase 1 (Homo sapiens, UniProt Q02750); test: Inhibition of MEK1 phosphorylation by activated human recombinant Raf
Caco-2 = test: Inhibition of human adenocarcinoma cell line Caco-2 proliferation; assay type: functional, cell-based; procedure, shortened: as §1
[2] = biological target: Serine/threonine-protein kinase RAF and Dual specificity mitogen-activated protein kinase kinase 1 (Raf/MEK) (Homo sapiens, UniProt P04049+Q02750); test: Inhibition of kinase activity of Raf/MEK/ERK kinase cascade in ELISA; assay type: protein assay

Chain of Dual specificity mitogen-activated protein kinase kinase 1 (Q02750 whole entry): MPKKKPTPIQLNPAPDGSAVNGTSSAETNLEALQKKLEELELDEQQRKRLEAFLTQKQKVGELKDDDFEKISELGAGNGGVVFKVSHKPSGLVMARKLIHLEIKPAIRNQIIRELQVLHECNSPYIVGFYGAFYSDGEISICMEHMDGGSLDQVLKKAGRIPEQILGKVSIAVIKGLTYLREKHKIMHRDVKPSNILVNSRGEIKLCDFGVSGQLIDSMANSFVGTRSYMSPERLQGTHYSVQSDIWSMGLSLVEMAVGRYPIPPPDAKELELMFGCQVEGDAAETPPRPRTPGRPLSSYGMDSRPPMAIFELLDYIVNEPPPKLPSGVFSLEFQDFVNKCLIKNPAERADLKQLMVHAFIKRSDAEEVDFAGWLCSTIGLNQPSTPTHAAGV

Row | IC50 (LoVo) | IC50 [1] | IC50 (Caco-2) | IC50 [2] | SMILES
1 | > 10 µM | – | > 10 µM | – | O=C1CCNC(=O)c2[nH]c(Br)cc21
2 | > 10 µM | > 2500 nM | > 10 µM | > 2500 nM | O=C1CCNC(=O)c2[nH]ccc21 [ALDISIN]
3 | 0.71 µM | – | > 7.8 µM | – | NC1=NC(=O)/C(=C2\CCNC(=O)c3[nH]c(Br)cc32)N1 [HYMENIALDISINE]

Second part, the molecule before the results:

Row | SMILES | IC50 (LoVo) | IC50 [1] | IC50 (Caco-2) | IC50 [2]
4 | Nc1nc(C2CCNC(=O)c3[nH]c(Br)c(Br)c32)c[nH]1 (stereo not drawn) | > 10 µM | > 2500 nM | > 10 µM | 1288 nM
5 | NC(=O)c1cc(Br)c(Br)[nH]1 | > 10 µM | > 2500 nM | > 10 µM | > 2500 nM
6 | NC1=N/C(=C2\CCNC(=O)c3[nH]c(Br)cc32)C(=O)N1 | 0.586 µM | – | > 3.87 µM | –
7 | CSCC[C@H](NC(=O)c1ccc(NC[C@@H](N)CS)cc1-c1ccccc1)C(=O)O | 0.05 µM | – | > 10 µM | –
8 | NC1=N/C(=C2/CCNC(=O)c3[nH]ccc32)C(=O)N1 [DEBROMOHYMENIALDISINE] | > 10 µM | > 2500 nM | > 10 µM | 881 nM
9 | Nc1ncc(/C=C/CNC(=O)c2cc(Br)c(Br)[nH]2)[nH]1 [OROIDIN] | > 10 µM | > 2500 nM | > 10 µM | > 2500 nM
